Assay results taken from the M2OR odorant receptor database.

target: T1, OR2M7 (Homo sapiens) (UniProt Q8NG81); conditions: stereoisomer not certain
T1 sequence (whole entry): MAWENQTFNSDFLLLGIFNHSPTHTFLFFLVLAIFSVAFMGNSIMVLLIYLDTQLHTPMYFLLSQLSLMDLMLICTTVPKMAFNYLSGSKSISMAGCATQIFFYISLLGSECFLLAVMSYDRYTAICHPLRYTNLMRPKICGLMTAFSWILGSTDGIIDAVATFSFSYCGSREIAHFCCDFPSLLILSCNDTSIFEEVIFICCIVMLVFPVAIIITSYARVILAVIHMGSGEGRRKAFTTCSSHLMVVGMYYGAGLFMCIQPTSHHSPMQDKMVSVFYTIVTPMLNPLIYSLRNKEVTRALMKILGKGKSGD
Procedure, shortened: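 Assay methods differ from source to source, frequently being transient luciferase assays in mammalian cell lines. For each receptor–molecule pair, the label responsive (active) applies when the original authors judged the measured signal statistically different from baseline, and non-responsive (inactive) applies otherwise.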

| SMILES | odorant receptor agonist call |
| --- | --- |
| CCCCCCCCCC(=O)[O-].[H+] | inactive |
| O=C(c1ccccc1)c1ccccc1 | inactive |
| CC12CCC(CC1=O)C2(C)C (configuration not stated) | inactive |
| CCCCCCCCCS | inactive |
| CCCCCCCC(C)=O | inactive |
| CCCCCCCC(=O)[O-].[H+] | inactive |
| CCCCC(=O)O | inactive |
| CCCCC(=O)CC | inactive |
| C=C(C)C1CCC(C)C(=O)C1 (configuration not stated) | inactive |
| CCCC(=O)C(C)=O | inactive |
| c1ccccc1 | inactive |
| CC(C)=CCCC(C)CCO (configuration not stated) | active |
| O=C1CCOc2ccccc21 | inactive |
| CCCCOC=O | inactive |
| CCCCCCCCC(=O)O | inactive |
| CCC(S)C(C)CO (configuration not stated) | inactive |
| CCCCC(C)=O | inactive |
| O=C1Cc2ccccc2O1 | inactive |
| CCCCCC1=C(C)CCC1=O | inactive |
| COc1cc(C(=O)O)ccc1O | inactive |
| CCCCCC=O | inactive |
| CCC(=O)O | inactive |
| CCCCCCCCCCO | inactive |
| CC(=O)Oc1ccccc1 | inactive |
| CCCCCCOC(C)=O | inactive |
| O=c1ccc2ccccc2o1 | inactive |
| CCCCCCO | inactive |
